≈ marks a conversion by molar mass, not a printed value.
Tests used:
Escherichia coli = assay: Antibacterial activity against multidrug-resistant Escherichia coli BW25113 harboring AcrB deletion mutant by two-fold broth dilution method; type: functional
Outline: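 Two-fold broth dilution MIC against an isogenic BW25113 strain with AcrB deleted, run alongside the AcrB-expressing parent. The test was done to define sub-inhibitory levels for later checkerboard work.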

[1] = target: T1, Multidrug efflux pump subunit AcrB (Escherichia coli (strain K12)) (UniProt P31224); assay: Inhibition of AcrB in multidrug-resistant Escherichia coli BW25113 assessed as potentiation of chloramphenicol-induced antibacterial activity by measuring chloramphenicol MIC at 16 ug/ml by checkerboard titration method (reference value: 8 ug/ml); details: dose 16.0 µg/ml
T1 sequence (whole entry): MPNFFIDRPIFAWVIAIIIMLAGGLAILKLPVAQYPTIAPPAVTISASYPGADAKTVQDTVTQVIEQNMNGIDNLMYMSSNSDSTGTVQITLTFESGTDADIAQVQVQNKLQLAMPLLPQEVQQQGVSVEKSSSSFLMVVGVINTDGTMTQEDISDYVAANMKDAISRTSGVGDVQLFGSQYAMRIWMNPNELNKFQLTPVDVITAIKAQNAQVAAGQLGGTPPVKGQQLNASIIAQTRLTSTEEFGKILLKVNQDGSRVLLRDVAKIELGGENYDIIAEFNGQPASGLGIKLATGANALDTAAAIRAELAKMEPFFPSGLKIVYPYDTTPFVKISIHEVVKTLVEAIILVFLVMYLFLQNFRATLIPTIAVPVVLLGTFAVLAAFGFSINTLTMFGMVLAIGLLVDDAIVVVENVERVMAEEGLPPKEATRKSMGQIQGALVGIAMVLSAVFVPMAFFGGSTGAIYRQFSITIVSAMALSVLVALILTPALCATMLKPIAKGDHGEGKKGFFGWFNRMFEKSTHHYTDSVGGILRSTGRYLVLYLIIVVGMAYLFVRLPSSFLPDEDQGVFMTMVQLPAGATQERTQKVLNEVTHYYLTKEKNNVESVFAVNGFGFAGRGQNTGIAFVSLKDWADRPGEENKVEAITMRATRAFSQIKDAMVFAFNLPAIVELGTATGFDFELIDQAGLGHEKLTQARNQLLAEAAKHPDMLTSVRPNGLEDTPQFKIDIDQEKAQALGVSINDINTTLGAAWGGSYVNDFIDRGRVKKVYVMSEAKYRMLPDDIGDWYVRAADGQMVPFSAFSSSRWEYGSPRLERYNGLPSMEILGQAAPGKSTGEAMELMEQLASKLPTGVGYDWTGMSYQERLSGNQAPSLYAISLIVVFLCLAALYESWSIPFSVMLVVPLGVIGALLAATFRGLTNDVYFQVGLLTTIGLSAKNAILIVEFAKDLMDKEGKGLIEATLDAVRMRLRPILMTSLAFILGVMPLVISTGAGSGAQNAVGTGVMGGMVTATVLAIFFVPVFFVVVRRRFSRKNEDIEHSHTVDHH

[2] = target: T1, Multidrug efflux pump subunit AcrB (Escherichia coli (strain K12)); assay: Inhibition of AcrB in multidrug-resistant Escherichia coli BW25113 assessed as potentiation of chloramphenicol-induced antibacterial activity by measuring chloramphenicol MIC at 32 ug/ml by checkerboard titration method (reference value: 8 ug/ml); details: dose 32.0 µg/ml
[3] = target: T1, Multidrug efflux pump subunit AcrB (Escherichia coli (strain K12)); assay: Inhibition of AcrB in multidrug-resistant Escherichia coli BW25113 assessed as potentiation of chloramphenicol-induced antibacterial activity by measuring chloramphenicol MIC at 64 ug/ml by checkerboard titration method (reference value: 8 ug/ml); details: dose 64.0 µg/ml
[4] = target: T1, Multidrug efflux pump subunit AcrB (Escherichia coli (strain K12)); assay: Inhibition of AcrB in multidrug-resistant Escherichia coli BW25113 assessed as potentiation of chloramphenicol-induced antibacterial activity by measuring chloramphenicol MIC at 128 ug/ml by checkerboard titration method (reference value: 8 ug/ml); details: dose 128.0 µg/ml
[5] = target: T1, Multidrug efflux pump subunit AcrB (Escherichia coli (strain K12)); assay: Inhibition of AcrB in multidrug-resistant Escherichia coli BW25113 assessed as potentiation of chloramphenicol-induced antibacterial activity by measuring chloramphenicol MIC at 256 ug/ml by checkerboard titration method (reference value: 8 ug/ml); details: dose 256.0 µg/ml
[6] = target: T1, Multidrug efflux pump subunit AcrB (Escherichia coli (strain K12)); assay: Inhibition of AcrB in multidrug-resistant Escherichia coli BW25113 assessed as potentiation of erythromycin-induced antibacterial activity by measuring erythromycin MIC at 16 ug/ml by checkerboard titration method (reference value: 64 ug/ml); details: dose 16.0 µg/ml
[7] = target: T1, Multidrug efflux pump subunit AcrB (Escherichia coli (strain K12)); assay: Inhibition of AcrB in multidrug-resistant Escherichia coli BW25113 assessed as potentiation of erythromycin-induced antibacterial activity by measuring erythromycin MIC at 32 ug/ml by checkerboard titration method (reference value: 64 ug/ml); details: dose 32.0 µg/ml
[8] = target: T1, Multidrug efflux pump subunit AcrB (Escherichia coli (strain K12)); assay: Inhibition of AcrB in multidrug-resistant Escherichia coli BW25113 assessed as potentiation of erythromycin-induced antibacterial activity by measuring erythromycin MIC at 64 ug/ml by checkerboard titration method (reference value: 64 ug/ml); details: dose 64.0 µg/ml
[9] = target: T1, Multidrug efflux pump subunit AcrB (Escherichia coli (strain K12)); assay: Inhibition of AcrB in multidrug-resistant Escherichia coli BW25113 assessed as potentiation of erythromycin-induced antibacterial activity by measuring erythromycin MIC at 128 ug/ml by checkerboard titration method (reference value: 64 ug/ml); details: dose 128.0 µg/ml
[10] = target: T1, Multidrug efflux pump subunit AcrB (Escherichia coli (strain K12)); assay: Inhibition of AcrB in multidrug-resistant Escherichia coli BW25113 assessed as potentiation of erythromycin-induced antibacterial activity by measuring erythromycin MIC at 256 ug/ml by checkerboard titration method (reference value: 64 ug/ml); details: dose 256.0 µg/ml
[11] = target: T1, Multidrug efflux pump subunit AcrB (Escherichia coli (strain K12)); assay: Inhibition of AcrB in multidrug-resistant Escherichia coli BW25113 assessed as potentiation of tetraphenylphosphonium-induced antibacterial activity by measuring tetraphenylphosphonium MIC at 16 ug/ml by checkerboard titration method (reference value: 1024 ug/ml); details: dose 16.0 µg/ml
[12] = target: T1, Multidrug efflux pump subunit AcrB (Escherichia coli (strain K12)); assay: Inhibition of AcrB in multidrug-resistant Escherichia coli BW25113 assessed as potentiation of tetraphenylphosphonium-induced antibacterial activity by measuring tetraphenylphosphonium MIC at 32 ug/ml by checkerboard titration method (reference value: 1024 ug/ml); details: dose 32.0 µg/ml
[13] = target: T1, Multidrug efflux pump subunit AcrB (Escherichia coli (strain K12)); assay: Inhibition of AcrB in multidrug-resistant Escherichia coli BW25113 assessed as potentiation of tetraphenylphosphonium-induced antibacterial activity by measuring tetraphenylphosphonium MIC at 64 ug/ml by checkerboard titration method (reference value: 1024 ug/ml); details: dose 64.0 µg/ml
[14] = target: T1, Multidrug efflux pump subunit AcrB (Escherichia coli (strain K12)); assay: Inhibition of AcrB in multidrug-resistant Escherichia coli BW25113 assessed as potentiation of tetraphenylphosphonium-induced antibacterial activity by measuring tetraphenylphosphonium MIC at 128 ug/ml by checkerboard titration method (reference value: 1024 ug/ml); details: dose 128.0 µg/ml
[15] = target: T1, Multidrug efflux pump subunit AcrB (Escherichia coli (strain K12)); assay: Inhibition of AcrB in multidrug-resistant Escherichia coli BW25113 assessed as potentiation of tetraphenylphosphonium-induced antibacterial activity by measuring tetraphenylphosphonium MIC at 256 ug/ml by checkerboard titration method (reference value: 1024 ug/ml); details: dose 256.0 µg/ml
[16] = target: T1, Multidrug efflux pump subunit AcrB (Escherichia coli (strain K12)); assay: Inhibition of AcrB in multidrug-resistant Escherichia coli BW25113 assessed as potentiation of levofloxacin-induced antibacterial activity by measuring levofloxacin MIC at 16 ug/ml by checkerboard titration method (reference value: 0.06 ug/ml); details: dose 16.0 µg/ml
[17] = target: T1, Multidrug efflux pump subunit AcrB (Escherichia coli (strain K12)); assay: Inhibition of AcrB in multidrug-resistant Escherichia coli BW25113 assessed as potentiation of levofloxacin-induced antibacterial activity by measuring levofloxacin MIC at 32 ug/ml by checkerboard titration method (reference value: 0.06 ug/ml); details: dose 32.0 µg/ml
[18] = target: T1, Multidrug efflux pump subunit AcrB (Escherichia coli (strain K12)); assay: Inhibition of AcrB in multidrug-resistant Escherichia coli BW25113 assessed as potentiation of levofloxacin-induced antibacterial activity by measuring levofloxacin MIC at 64 ug/ml by checkerboard titration method (reference value: 0.06 ug/ml); details: dose 64.0 µg/ml
[19] = target: T1, Multidrug efflux pump subunit AcrB (Escherichia coli (strain K12)); assay: Inhibition of AcrB in multidrug-resistant Escherichia coli BW25113 assessed as potentiation of levofloxacin-induced antibacterial activity by measuring levofloxacin MIC at 128 ug/ml by checkerboard titration method (reference value: 0.06 ug/ml); details: dose 128.0 µg/ml
[20] = target: T1, Multidrug efflux pump subunit AcrB (Escherichia coli (strain K12)); assay: Inhibition of AcrB in multidrug-resistant Escherichia coli BW25113 assessed as potentiation of levofloxacin-induced antibacterial activity by measuring levofloxacin MIC at 256 ug/ml by checkerboard titration method (reference value: 0.06 ug/ml); details: dose 256.0 µg/ml
[21] = target: T1, Multidrug efflux pump subunit AcrB (Escherichia coli (strain K12)); details: Escherichia coli BW25113; dose 16.0 µg/ml
[22] = target: T1, Multidrug efflux pump subunit AcrB (Escherichia coli (strain K12)); details: Escherichia coli BW25113; dose 32.0 µg/ml
[23] = target: T1, Multidrug efflux pump subunit AcrB (Escherichia coli (strain K12)); details: Escherichia coli BW25113; dose 64.0 µg/ml
[24] = target: T1, Multidrug efflux pump subunit AcrB (Escherichia coli (strain K12)); details: Escherichia coli BW25113; dose 128.0 µg/ml
[25] = target: T1, Multidrug efflux pump subunit AcrB (Escherichia coli (strain K12)); details: Escherichia coli BW25113; dose 256.0 µg/ml
[26] = Toxicity in multidrug-resistant Escherichia coli BW25113 assessed as growth inhibition by two-fold broth dilution method
[27] = Toxicity in multidrug-resistant Escherichia coli BW25113 harboring AcrB deletion mutant assessed as growth inhibition by two-fold broth dilution method

CO[C@H]1/C=C/O[C@@]2(C)Oc3c(C)c(O)c4c(O)c(c(/C=N/N5CCN(C)CC5)c(O)c4c3C2=O)NC(=O)/C(C)=C\C=C\[C@H](C)[C@H](O)[C@@H](C)[C@@H](O)[C@@H](C)[C@H](OC(C)=O)[C@@H]1C [RIFAMPIN]
MIC (Escherichia coli): 16 µg/mL (≈ 19.4 µM)

c1ccc([P+](c2ccccc2)(c2ccccc2)c2ccccc2)cc1 [TETRAPHENYLPHOSPHONIUM]
MIC (Escherichia coli): 32 µg/mL

C[C@@H](Cc1ccc(O)c(O)c1)[C@@H](C)Cc1ccc(O)c(O)c1
MIC [1]: 8 µg/mL
MIC [2]: 8 µg/mL
MIC [3]: 8 µg/mL
MIC [4]: 4 µg/mL
MIC [5]: 2 µg/mL
MIC [6]: 64 µg/mL
MIC [7]: 64 µg/mL
MIC [8]: 64 µg/mL
MIC [9]: 64 µg/mL
MIC [10]: 32 µg/mL
MIC [11]: 1020 µg/mL
MIC [12]: 1020 µg/mL
MIC [13]: 1020 µg/mL
MIC [14]: 128 µg/mL
MIC [15]: 64 µg/mL
MIC [16]: 0.06 µg/mL
MIC [17]: 0.06 µg/mL
MIC [18]: 0.03 µg/mL
MIC [19]: 0.03 µg/mL
MIC [20]: 0.03 µg/mL
MIC [21]: 16 µg/mL (≈ 52.9 µM)
MIC [22]: 16 µg/mL (≈ 52.9 µM)
MIC [23]: 16 µg/mL (≈ 52.9 µM)
MIC [24]: 16 µg/mL (≈ 52.9 µM)
MIC [25]: 16 µg/mL (≈ 52.9 µM)

CC1CN(C(=O)c2cc3c(OCc4ccc([N+](=O)[O-])cc4)cccc3c3c2CCC(C)(C)O3)CC(C)O1 (centres undefined)
MIC [26]: > 512 µg/mL
MIC [27]: > 128 µg/mL

Source: ChEMBL document CHEMBL4732114, “Design and structural optimization of novel 2H-benzo[h]chromene derivatives that target AcrB and reverse bacterial multidrug resistance” (Eur J Med Chem, 2021)
